≈ marks a conversion by molar mass, not a printed value. Calls of active or inactive are those of the source. No cut-off for these calls is given here.
Legend:
[1] = system: Mycobacterium tuberculosis; assay: Antituberculosis activity against Mycobacterium tuberculosis; format: functional, organism-based
Hepatitis B virus = assay: Antiviral activity against Hepatitis B virus replication in human HepG2(2.2.15) cells; format: functional, organism-based
Method in brief: (§1)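 Run in cultures of 2.2.15 cells. Inhibition of HBV replication reported as EC50 and EC90, and cytotoxicity in the same cells as CC50, all in µg/mL. A selectivity index was taken from cytotoxic and antiviral concentrations.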

[2] = Cytotoxicity against human HepG2(2.2.15) cells; format: cell-based; method in brief: as §1
Plasmodium falciparum [3] = assay: Antimalarial activity against Plasmodium falciparum D6; format: functional
Plasmodium falciparum [4] = assay: Antimalarial activity against Plasmodium falciparum W2; format: functional
Cryptococcus neoformans = assay: Antifungal activity against Cryptococcus neoformans; format: functional
Candida albicans = assay: Antifungal activity against Candida albicans; format: functional
Staphylococcus aureus [5] = assay: Antibacterial activity against methicillin-resistant Staphylococcus aureus; format: functional
Staphylococcus aureus [6] = assay: Antibacterial activity against Staphylococcus aureus; format: functional

## Cc1ccc([C@@H](C)CCC[C@H](C)C(=O)O)c(O)c1
[1]
  Activity: inactive

## CC(C)=CCC[C@H](C)c1ccc(C)cc1OC(=O)c1ccncc1
[1]
  Activity: inactive

## Cc1ccc([C@@H](C)CC[C@H](O)C(C)(C)O)c(O)c1
[1]
  Activity: inactive

## Cc1ccc([C@@H](C)CCCC(C)(C)O)c(O[C@H]2O[C@H](CO)[C@@H](O)[C@H](O)[C@H]2O)c1
[1]
  Activity: inactive

## Cc1ccc([C@@H](C)CCCC(C)(C)O)c(OC(=O)c2ccncc2)c1
[1]
  Activity: inactive

## CC(C)=CCC[C@H](C)c1ccc(C)c([N+](=O)[O-])c1O
[1]
  Activity: inactive

## Cc1ccc([C@@H](C)CC[C@@H](O)C(C)(C)O)c(O)c1
[1]
  Activity: inactive

## Cc1ccc([C@@H](C)CCC(=O)O)c(O)c1
[1]
  Activity: inactive

## Cc1ccc([C@@H](C)CCC[C@@H](C)CO)c(O)c1
[1]
  Activity: inactive

## Cc1ccc([C@@H](C)CCC[C@@H](C)C(=O)O)c(O)c1
[1]
  Activity: inactive

## Cc1ccc([C@@H](C)CCC[C@H](C)CO)c(O)c1
[1]
  Activity: inactive

## C/C(C=O)=C\CC[C@H](C)c1ccc(CO)cc1O
[1]
  Activity: inactive

## CC(C)=CCC[C@H](C)c1cc([N+](=O)[O-])c(C)cc1O
[1]
  Activity: inactive
Hepatitis B virus
  EC50: 61 µg/mL (≈ 232 µM)
  EC90: 203 µg/mL (≈ 771 µM)
[2]
  CC50: 39 µg/mL (≈ 148 µM)

## Cc1ccc([C@@H](C)CCCC(C)C(=O)O)c(O)c1 (some centres not stated)
[1]
  Activity: inactive

## C/C(=C\CC[C@H](C)c1ccc(C)cc1O)CO
[1]
  Activity: inactive

## CC(C)=CCC[C@H](C)c1ccc(C)cc1O[C@H]1O[C@H](CO)[C@@H](O)[C@H](O)[C@H]1O
[1]
  Activity: inactive

## CC(C)=CCC[C@H](C)c1ccc(CO)cc1O
Plasmodium falciparum [3]
  MIC: 3.8 µg/mL (≈ 16.2 µM)
[1]
  Activity: inactive
Plasmodium falciparum [4]
  MIC: 2.9 µg/mL (≈ 12.4 µM)

## C/C(=C\CC[C@H](C)c1ccc(CO)cc1O)CO
[1]
  Activity: inactive

## CC(C)=CCC[C@H](C)c1ccc(C)cc1O
Plasmodium falciparum [3]
  MIC: 3.6 µg/mL (≈ 16.5 µM)
[1]
  Activity: inactive
Cryptococcus neoformans
  MFC: 12.5 µg/mL (≈ 57.3 µM)
  MIC: 7.5 µg/mL (≈ 34.4 µM)
Candida albicans
  MFC: 12.5 µg/mL (≈ 57.3 µM)
  MIC: 7.5 µg/mL (≈ 34.4 µM)
Staphylococcus aureus [5]
  MBC: 12.5 µg/mL (≈ 57.3 µM)
  MIC: 7.5 µg/mL (≈ 34.4 µM)
Staphylococcus aureus [6]
  MBC: 12.5 µg/mL (≈ 57.3 µM)
  MIC: 7.5 µg/mL (≈ 34.4 µM)
Plasmodium falciparum [4]
  MIC: 1.8 µg/mL (≈ 8.24 µM)

## Cc1ccc([C@@H](C)CCCC(C)(C)O)c(O)c1
[1]
  Activity: inactive

## Cc1ccc([C@@H](C)CCCC(C)CO)c(O)c1 (some centres not stated)
[1]
  Activity: inactive

## Cc1ccc([C@@H](C)CCC(=O)C(C)(C)O)c(O)c1
[1]
  Activity: inactive
